These results are taken from ChEMBL document CHEMBL1135639, “Array-based structure and gene expression relationship study of antitumor sulfonamides including N-[2-[(4-hydroxyphenyl)amino]-3-pyridinyl]-4-methoxybenzenesulfonamide and N-(3-chloro-7-indolyl)-1,4-benzenedisulfonamide” (J Med Chem, 2002).

Molecules are shown by their SMILES. “And” between values parts separate entries of the source, which are not always exact repeats. Identical values can stand only once.

One experiment addresses Tubulin (Bos taurus, UniProt Q6B856+Q862L2+Q862F3). Description: Inhibitory activity against tubulin polymerization. The format is functional. In a few lines:
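Bovine brain microtubule protein (1 mg/mL) in 0.1 M MES, 1 mM EGTA, 0.5 mM MgCl2, pH 6.8, with 5% DMSO final. Compound at 0.30–100 µM, held 30 min at 4 °C, then warmed to 37 °C with 1 mM GTP. Turbidity followed at 350 nm; the 30 min value is plotted against log concentration. IC50 by least squares, triplicate.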

Experiment [1] relates to HCT-116. As to the kind of experiment: Effective concentration to inhibit cell proliferation by 50% relative to untreated control cell after 72 hr of continuous exposure in HCT116-C9 cell line. In kind it is functional, cell-based. The following applies: Homo sapiens, HCT-116, 72 h.
Experiment [2] concerns HCT-116. As to the kind of experiment: Effective concentration to inhibit cell proliferation by 50% relative to untreated control cell after 72 hr of continuous exposure in HCT116-C9 -C1cell line. The format is functional, cell-based. The settings on record: Homo sapiens, HCT-116, 72 h.
Experiment [3] relates to P388. As to the kind of experiment: Effective concentration to inhibit cell proliferation by 50% relative to untreated control cell after 72 hr of continuous exposure in P388 cell line. In kind it is functional, cell-based. The settings on record: Mus musculus, P388, 72 h.
Experiment [4] has as its system P388. Description: Effective concentration to inhibit cell proliferation by 50% relative to untreated control cell after 72 hr of continuous exposure in P388/4.0 r-M cell line. In kind it is functional, cell-based. The following applies: Mus musculus, P388, 72 h.
A short description of experiment [5]: Relative resistance value as the ratio of IC50 for the resistant cell line to that of parental cell line. The format is functional. In a few lines:
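Ratio of MTT IC50 (72 h exposure) in the resistant subclone to that in the parental line: P388/4.0r-M versus P388, and HCT116-C9-C1 versus HCT116-C9. IC50s come from two triplicate runs each.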

As to `NS(=O)(=O)c1ccc(C(=O)Nc2cccc3c(Cl)c[nH]c23)cc1`, the IC50 at Tubulin is greater than 100000 nM.
`COc1ccc(S(=O)(=O)Nc2cccc3cc(Cl)[nH]c23)cc1`: at Tubulin, the IC50 was 2100 nM.
Regarding `NS(=O)(=O)c1ccc(S(=O)(=O)Nc2cccc3c(Cl)c[nH]c23)cc1` [INDISULAM], the IC50 with HCT-116 [1] was 210 nM; with HCT-116 [2] it was 29000 nM; in the experiment on P388 [3], 610 nM; in the experiment with P388 [4], 590 nM; on Tubulin, greater than 100000 nM. For the same molecule, the Relative resistance in experiment [5] is 0.97 and 1.4.
With `COc1ccc(S(=O)(=O)Nc2cccnc2Nc2ccc(O)cc2)cc1` [ABT-751], the IC50 in the experiment on HCT-116 [1] amounted to 900 nM; in the experiment on HCT-116 [2] it was 960 nM; in the experiment with P388 [3] it was 190 nM; in the experiment with P388 [4], 15000 nM; against Tubulin, 2200 nM.
`NS(=O)(=O)c1ccc(S(=O)(=O)Nc2cccc3cc[nH]c23)cc1` yielded an IC50 against Tubulin greater than 100000 nM.
As to `N#Cc1ccc(S(=O)(=O)Nc2cccc3c(Cl)c[nH]c23)cc1`, the IC50 at Tubulin was greater than 100000 nM.
As to `COc1ccc(S(=O)(=O)Nc2cccc3c(Cl)c[nH]c23)cc1`, the 50% inhibitory concentration (IC50) in the experiment on HCT-116 [1] was found to be 370 nM; in the experiment on HCT-116 [2], 2200 nM; in the experiment on P388 [3], 1200 nM; in the experiment with P388 [4], 1200 nM; against Tubulin it was 9500 nM.
